# OX1R antag-1: antagonists of human orexin 1 receptor | O43613 | CHO/OX1R cells, Fluo-8 calcium fluorescence, orexin A | inhibition, % at 5 µM | 0.43% of 330,000 active | AID 434989;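 active = inhibition above its plate's threshold, mean inhibition of all tested compounds on the plate plus 3 SD, cut at about 37% in these data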;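 note: 0% = orexin A challenge wells and 100% = SB-334867-A antagonist wells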
# Target sequence (O43613 whole entry, looked up): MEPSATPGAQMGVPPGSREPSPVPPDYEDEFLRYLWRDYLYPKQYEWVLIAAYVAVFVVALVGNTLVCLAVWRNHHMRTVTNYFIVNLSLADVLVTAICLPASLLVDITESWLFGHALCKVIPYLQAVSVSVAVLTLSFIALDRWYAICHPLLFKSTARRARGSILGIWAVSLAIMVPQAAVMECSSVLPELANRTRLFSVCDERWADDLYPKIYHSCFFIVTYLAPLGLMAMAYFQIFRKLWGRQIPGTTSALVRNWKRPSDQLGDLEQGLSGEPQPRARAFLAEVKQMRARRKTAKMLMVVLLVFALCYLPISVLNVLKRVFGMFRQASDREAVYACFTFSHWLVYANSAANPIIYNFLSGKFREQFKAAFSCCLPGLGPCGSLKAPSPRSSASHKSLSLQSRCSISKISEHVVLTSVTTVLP
# CHO parental Ca: signal in parental CHO cells, OX1R antagonist counter-screen | parental CHO-K1, ATP-induced calcium, Fluo-8 fluorescence | inhibition, % at 5.6 µM | 0.63% of 330,000 active | AID 463079;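 active = inhibition above that plate's mean sample inhibition plus 3 SD, cut at about 26% in these data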;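 note: 0% = ATP-challenged DMSO wells and 100% = DMSO wells without ATP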
#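 Test system: parental CHO cells; detection: calcium-sensitive Fluo-8 fluorescence; evaluation: percent inhibition of calcium signal; also added: ATP as calcium-mobilizing challenge; repeats: one well per compound; control set: ATP-challenged DMSO wells low, unchallenged DMSO wells high; compound: single nominal dose of 5.6 µM per compound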
# TAAR1 agonist: agonists of human TAAR1. CHO RD-HGA16 TAAR1, Fluo-8 calcium fluorescence; vehicle wells 0%, saturating PEA agonist 100%. activation, % at 3 µM. 0.99% of 360,000 active;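 active = activation above the mean activation of all test compounds in the run plus 3 SD, cut at about 38% in these data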
#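 System: CHO RD-HGA16 cells carrying human TAAR1 plus Gα16; Incubation: 17-24 h seeding, 75 min 37 °C dye, 30 min RT; Measured by: Fluo-8 fluorescence, 5 s baseline then 140 s kinetic read; Control set: DMSO and PEA EC100; Replication: single well for each compound.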
# OX1R antag-2: antagonists of human orexin 1 receptor (OX1R); O43613; OX1R-expressing cells, FRET antagonist read-out; inhibition, % at 6.6 µM; 1.8% of 330,000 active; in the data active = inhibition mostly above about 38%, no sharp cut-off; inactive = mostly below about 40%;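 note: 0% = agonist challenge alone and 100% = reference antagonist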
# TAAR1 antag: antagonists of human TAAR1; inhibition, % at 3 µM; 1.5% of 360,000 active; Q96RJ0; CHO RD-HGA16 TAAR1, Fluo-8 calcium fluorescence, antagonist;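 active = inhibition above a per-plate cutoff, the mean inhibition of test compounds on that plate plus 3 SD, cut at about 49% in these data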;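 note: 0% = DMSO plus EC80 beta-PEA response and 100% = DMSO alone without agonist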
#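 Test system: CHO RD-HGA16 cells bearing hTAAR1 | Reagent: β-PEA, EC80 | Compound dosing: 3 µM, single point | Schedule: Dye loading 75 min at 37 °C, then 30 min room temperature | Signal: Calcium fluorescence with Fluo-8 | Evaluation: Percent inhibition of PEA-evoked calcium signal, max/basal emission ratio | Control set: DMSO-only wells and EC80 β-PEA-stimulated wells | Repeats: Singlicate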
# GPR7 antagonist: human neuropeptides B/W receptor 1 antagonism | 1.1% of 290,000 active | AID 1861 | GPR7-expressing cells, fluorescence antagonist assay | inhibition, % at 4.4 µM; in the data active = inhibition above about 16%, passing the limit was not always enough;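 note: cells stimulated with the agonist NPW; 0% = agonist with vehicle and 100% = vehicle without agonist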
# Target sequence (P48145 whole entry, looked up): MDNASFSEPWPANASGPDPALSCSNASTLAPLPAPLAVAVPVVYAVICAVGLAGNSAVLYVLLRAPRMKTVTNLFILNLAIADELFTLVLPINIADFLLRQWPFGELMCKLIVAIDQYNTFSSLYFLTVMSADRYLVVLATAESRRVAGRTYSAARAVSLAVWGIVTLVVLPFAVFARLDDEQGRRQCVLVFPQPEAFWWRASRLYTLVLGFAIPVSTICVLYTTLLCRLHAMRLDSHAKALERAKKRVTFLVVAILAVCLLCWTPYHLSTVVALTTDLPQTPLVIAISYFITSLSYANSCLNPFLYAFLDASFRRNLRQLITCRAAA
# TAAR1 ag conf: human TAAR1 agonism, confirmed | CHO RD-HGA16 TAAR1, Fluo-8 calcium fluorescence; scaled: DMSO 0%, maximal phenethylamine 100% | activation, % at 3 µM | shares compounds with TAAR1 agonist | 82% of 2,400 active;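 active = activation above a cutoff set at the run's mean compound activation plus 3 SD, cut at about 39% in these data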
# Ga16 nonsel ag: nonselective agonism, TAAR1 counter-screen. activation, % at 3 µM. 50% of 2,400 active. CHO-Ga16 parental, Fluo-8 calcium fluorescence; normalized to maximal ATP response, DMSO zero. shares compounds with TAAR1 agonist;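 active = activation above the run cutoff, the mean activation over all tested wells plus 3 SD, cut at about 12% in these data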;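 note: 0% = DMSO wells and 100% = maximal ATP response on the peak over basal ratio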
# TAAR1 desensitize: human TAAR1 agonist that also desensitizes the receptor; shares compounds with TAAR1 agonist; CHO RD-HGA16 hTAAR1, Fluo-8 calcium, beta-PEA response inhibition; 46% of 2,400 active; inhibition, % at 3 µM;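 active = inhibition above the run cutoff, the mean inhibition of all test compounds plus 3 SD, cut at about 49% in these data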;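 note: beta-PEA stimulus applied at its EC80; loss of beta-PEA calcium signal after compound pretreatment read as receptor desensitization; 0% = DMSO with beta-PEA at EC80 and 100% = DMSO alone without agonist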
# Ga16 antag count: nonselective Ga16 antagonism, counter-screen; shares compounds with TAAR1 agonist; CHO-Ga16 ATP-induced calcium, Fluo-8 fluorescence; inhibition, % at 3 µM; 39% of 2,400 active; AID 651952;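 active = inhibition above the plate's mean compound inhibition plus 3 SD, computed per plate, cut at about 22% in these data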;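 note: 0% = EC80 ATP with DMSO and 100% = DMSO wells without ATP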
# Active calls of the source: *; . = not tested or not shown. Hits are enriched below; roughly 4.5% of the tested compounds scored in any of these assays.
SMILES,OX1R antag-1,CHO parental Ca,TAAR1 agonist,OX1R antag-2,TAAR1 antag,GPR7 antagonist,TAAR1 ag conf,Ga16 nonsel ag,TAAR1 desensitize,Ga16 antag count
CCOC(=O)Cc1csc(NC(=O)Cn2cnc3c2c(=O)n(C)c(=O)n3C)n1,-4.2,-1.9,3.9,4.7,11.9,1.7,.,.,.,.
O=C(Nc1cccc(NC(=O)c2ccc(F)cc2)c1)c1ccc(F)cc1,-16.2,-3.9,46.6*,-8.8,30.8,-12.2,2.1,2.0,-0.5,4.4
O=C(O)CCNc1nc(-c2ccccc2)nc2ccccc12,8.8,2.6,7.5,14.5,-21.4,10.2,.,.,.,.
CC(=O)c1cn(CC(=O)Nc2ccccc2C(F)(F)F)c2ccccc12,-9.8,-11.1,3.0,23.1,8.3,5.0,.,.,.,.
COc1ccc(-c2nc(C)ncc2-c2csc(C)n2)c(O)c1,-8.1,-4.6,1.5,18.4,7.1,-2.5,.,.,.,.
CC(C)(C)n1nnnc1C(c1ccccc1)N1CCCN(Cc2ccc(F)cc2)CC1 (stereo not drawn),.,.,-0.3,.,0.1,.,.,.,.,.
COc1ccc(/C=C/C(=O)NC(=S)NNC(=O)c2c(-c3ccccc3)noc2C)cc1,-6.9,-3.6,93.1*,-0.6,49.0*,-5.7,68.3*,65.9*,51.6*,52.0*
O=Cc1cc(OCc2ccccc2)ccc1[B-](F)(F)F,.,.,1.3,.,-11.7,.,.,.,.,.
CN(C)CCNC(=O)c1coc(=O)c(Br)c1,-2.4,-11.6,1.0,37.5,15.0,-17.8,.,.,.,.
O=C(N=Nc1c(O)n(C2OC(=O)c3ccccc32)c2ccccc12)c1ccc(O)cc1 (stereo not drawn),-5.1,-14.2,71.0*,12.8,34.7,26.7,8.3,8.5,14.3,18.5
O=C(Nc1ccc2c(c1)C(=O)N(c1ccccc1)C2=O)c1cccs1,-20.0,1.8,57.2*,6.5,39.5,-7.6,46.2*,25.2*,34.8,17.4
Fc1ccc(-[n+]2nc(Nc3ccccc3)sc2-c2c(Cl)cccc2Cl)cc1,11.1,34.1,74.0*,30.0,32.3,3.3,88.7*,34.8*,72.8*,29.0*
O=C(O)Cc1cn(-c2ccccc2)nc1-c1ccccc1,2.1,-16.9,0.1,16.4,-9.5,-19.3,.,.,.,.
O=C(Cn1nnc(N2CCCCC2)n1)NN=Cc1ccccc1O,.,.,48.8*,.,-12.4,.,63.9*,1.9,10.8,1.2
CCCOC(=O)c1ccc2c(c1)C(=O)N(c1ccccc1)C2=O,-7.9,-5.3,68.1*,10.3,53.1*,2.1,15.1,6.1,24.3,19.3
O=[N+]([O-])c1ccc(NCCN2CCOCC2)c([N+](=O)[O-])c1,.,.,1.7,.,-11.2,-0.5,.,.,.,.
O=C(OCC(=O)N1CCN(c2ccccc2)CC1)c1ncc(Cl)c(Cl)c1Cl,-20.7,-25.2,2.1,15.4,-22.3,.,.,.,.,.
CCN(Cc1cc(OC)c(OC)c(OC)c1)S(=O)(=O)c1ccccc1Br,.,.,5.2,.,27.1,.,.,.,.,.
CC(C)OC(=O)CN1C(=O)S/C(=C/c2ccc(N3CCCCC3)o2)C1=O,-21.7,-12.2,63.3*,2.3,65.1*,3.0,52.8*,55.5*,58.8*,64.1*
O=C(O)c1ccc(N/N=C/c2ccc(-c3ccccc3Cl)o2)cc1,-19.1,4.8,97.1*,-7.4,36.9,-13.6,56.4*,39.1*,29.8,20.1
COc1ccc(NC(=O)c2sccc2OS(=O)(=O)N(C)C)cc1,-15.6,-24.3,4.8,9.5,21.2,-9.1,.,.,.,.
CCN(CC(=O)Nc1c(F)cccc1F)C(=O)c1ccc2c(c1)S(=O)(=O)N=C1CCCCCN12,-6.0,-10.9,0.1,6.2,3.2,.,.,.,.,.
Brc1ccc2ncnc(Nc3cccc4ccccc34)c2c1,-33.3,-33.8,52.8*,16.1,1.3,-10.1,15.3,30.3*,2.2,5.1
CC(=O)Nc1ccc(N2C(=O)c3cccc4c(O)ccc(c34)C2=O)cc1,61.4*,58.3*,173.7*,15.8,42.3,24.7,63.4*,65.1*,30.9,39.3*
O=C(O)CCN1C(=O)c2ccc(NC(=O)c3cccs3)cc2C1=O,-18.0,-0.7,1.6,18.6,-7.6,-10.9,.,.,.,.
SMILES,OX1R antag-1,CHO parental Ca,TAAR1 agonist,OX1R antag-2,TAAR1 antag,GPR7 antagonist,TAAR1 ag conf,Ga16 nonsel ag,TAAR1 desensitize,Ga16 antag count
O=c1cnnc(Nc2cccc(F)c2)[nH]1,-14.6,-2.3,63.7*,20.5,37.2,5.9,74.3*,0.2,48.1,11.5
CC(C)CCNC(=O)CCS(=O)(=O)c1cccc2nonc12,4.9,12.5,2.5,47.9,-6.5,-5.7,.,.,.,.
O=C(NCc1ccc2c(c1)OCO2)C(=O)NCC1OCCCN1S(=O)(=O)c1ccccc1 (stereo not drawn),.,.,0.7,.,-22.0,.,.,.,.,.
CCCCCNC(=O)[C@@H]1CSC2c3ccccc3C(=O)N21 (stereo partly drawn),-28.8,-18.7,1.0,-3.5,-29.7,-2.2,.,.,.,.
COc1ccc(C2CC3(CC(C)(C)NC(=S)N3)Oc3cc(O)cc(C)c32)cc1 (stereo not drawn),-14.0,-21.0,0.7,4.4,1.6,-6.5,.,.,.,.
O=C(NC1CCCC1)[C@@H]1CCCN1C(=O)[C@@H](NC(=O)N1CCOCC1)C1CCCCC1,.,.,1.7,.,6.8,.,.,.,.,.
O=C(Nc1ccc(N2CCCCC2)cc1)c1ccc(F)cc1,-9.9,11.4,98.4*,13.4,84.8*,-12.1,53.0*,12.6*,18.0,17.7
COCCn1nnnc1CN(CCc1ccccc1)Cc1cc2cc(OC)ccc2[nH]c1=O,-13.6,-3.6,82.6*,19.8,38.9,2.3,79.4*,8.5,47.8,12.7
CC(C)(C)S(=O)(=O)N1Cc2cc(CO)ccc2[C@@H]1CCO,.,.,3.2,.,-9.7,.,.,.,.,.
CC(C)c1ccc(-c2c(NCCc3ccccc3)c(=O)c2=O)cc1,-4.4,0.9,49.1*,3.9,-4.0,-11.2,37.0,1.9,13.2,9.1
O=C(CN(C1CCCCC1)C1CCCCC1)N1CCc2ccccc2C1,-39.0,-25.0,95.7*,21.2,98.8*,-2.9,106.5*,21.2*,105.4*,29.5*
CC(C)C(=O)NC(=S)/C=C1/N(C)c2ccccc2C1(C)C,-6.2,0.3,0.7,13.9,2.9,0.7,.,.,.,.
